FAS-TE inh: FAS thioesterase domain inhibitors, primary screen, biochemical, fluorescence intensity, uHTS | inhibition, % at 15 µM | recombinant FAS-TE, OMFH fluorogenic substrate, fluorescence endpoint | Fatty acid synthase (Homo sapiens), P49327 | actives 0.67% (n = 360,000);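 active means compounds whose normalised, plate-corrected inhibition of enzyme fluorescence in the single-dose primary screen is 50% or more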;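 further: 0% = DMSO with enzyme and 100% = substrate without enzyme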
M18AAP inhibitor: PfM18AAP inhibitors, malaria aminopeptidase, primary screen, biochemical, QFRET, recombinant enzyme; M18 aspartyl aminopeptidase (Plasmodium falciparum 3D7); H-Glu-NHMec fluorogenic cleavage; actives 1.2% (n = 290,000); inhibition, % at 7.35 µM;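 active means inhibition above the campaign mean inhibition over all tested compounds plus 3 SD, cut at about 28% in these data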;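 further: 0% = plate median of test compound wells and 100% = 2 mM ZnCl2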
Rtt109 HAT inh: inhibitors of C. albicans Rtt109/Vps75 HAT, primary screen, biochemical, ThioGlo CoA-SH fluorescence, plate reader | Histone acetyltransferase RTT109 (Candida albicans (strain SC5314 / ATCC MYA-2876)), … | purified Rtt109/Vps75, 4 h | inhibition, % at 34.9 µM | actives 0.16% (n = 330,000);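 active means inhibition of at least 50% in every replicate; inconclusive means best replicate reaches 50% inhibition but some replicates fall short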
ALR inh: inhibitors of human ALR sulfhydryl oxidase, primary screen, biochemical, H2O2 detection, HRP-luminol luminescence, single point; FAD-linked sulfhydryl oxidase ALR (Homo sapiens), P55789; purified ALR, DTT oxidation; inhibition, % (concentration not given with the values); actives 3.8% (n = 290,000);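 active means mean replicate inhibition above about 79%, with every replicate also reaching it, limit read from the data; inconclusive means only one of the two criteria met; inactive means mean below limit and not every replicate reaching it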
UCH37 DUB inh: inhibitors of human UCH37 deubiquitinase, primary screen, biochemical, Ub-AMC cleavage, fluorescence; Ubiquitin carboxyl-terminal hydrolase isozyme L5 (Homo sapiens), Q9Y5K5; purified proteasome/UCH37; inhibition, % (concentration not given with the values); actives 0.33% (n = 330,000);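 active means mean inhibition over replicate wells above about 20%, limit read from the data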;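 further: 0% = compound-free wells with enzyme and 100% = wells lacking proteasome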
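Schedule: 30 min plus 25 min, room temperature / Material: human UCH37 within purified proteasomes / Technique: AMC fluorescence intensity at 355/460 nm / Buffer or medium: pH 7.4 Tris-HCl (50 mM) with ovalbumin, ATP-MgCl2, DTT / Controls: wells without proteasome as full block, compound-free enzyme plus substrate as uninhibited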
HDAC3 inh: HDAC3 deacetylase inhibitors, primary screen, biochemical, fluorescence, cell-free homogeneous | actives 0.15% (n = 320,000) | inhibition, % at 8.3 µM | recombinant HDAC3, fluorogenic peptide/trypsin coupled | AID 2718, 2010 | Histone deacetylase 3 (Homo sapiens), O15379; in the data active means inhibition above about 26%, passing the limit was not always enough; inconclusive means no clear call, values can overlap the other calls
* marks the source's active call; other numbers are inactive results. Hits are enriched below; roughly 4.6% of the tested compounds scored in any of these assays.

Screening CCC(C)Nc1nc2c(c(=O)n(C)c(=O)n2C)n1Cc1ccc(Cl)cc1 (centres undefined) returned FAS-TE inh 11, Rtt109 HAT inh -5, ALR inh 9, UCH37 DUB inh 7 and HDAC3 inh 2.
Screening COc1ccc(OC)c(CNc2ncc(-c3cccc([N+](=O)[O-])c3)n2C)c1 returned FAS-TE inh 6, M18AAP inhibitor 4, Rtt109 HAT inh -13, ALR inh 98*, UCH37 DUB inh 7 and HDAC3 inh 5.
`O=C(c1ccccc1)N(Cc1ccccc1)c1ccccn1` gave FAS-TE inh -6, M18AAP inhibitor 8, Rtt109 HAT inh 7, ALR inh -24, UCH37 DUB inh 5 and HDAC3 inh -1.
`CCOc1cc(C=NNC(=O)c2ccc(NC(=O)C(C)(C)C)cc2)ccc1OC(=O)c1ccc(OC)cc1` gave UCH37 DUB inh 3.
`CCOc1ccccc1NC(=O)Cn1nc(-c2ccco2)ccc1=O` gave FAS-TE inh 0, M18AAP inhibitor -56, Rtt109 HAT inh 10, ALR inh 3, UCH37 DUB inh -6 and HDAC3 inh 1.
`COc1ccc(C2=Nn3c(nnc3-c3ccccn3)SC2)cc1` gave FAS-TE inh -6, M18AAP inhibitor 4, Rtt109 HAT inh -6, UCH37 DUB inh 7 and HDAC3 inh 8.
`CC(C)c1ccc(O)c(NC(=O)c2ncn[nH]2)c1` gave FAS-TE inh -19, M18AAP inhibitor 29*, Rtt109 HAT inh 11, ALR inh 19, UCH37 DUB inh 3 and HDAC3 inh 2.
`O=C(Nc1ccc(Cl)c(Cl)c1)Nc1ccccc1C(=O)O` gave FAS-TE inh 22, M18AAP inhibitor 4, ALR inh 98*, UCH37 DUB inh -13 and HDAC3 inh -38.
For COCCNC(=O)CSCc1nc(-c2ccc(SC)cc2)oc1C the results were FAS-TE inh -1, M18AAP inhibitor -6, Rtt109 HAT inh 0, ALR inh 100*, UCH37 DUB inh -4 and HDAC3 inh inconclusive.
CC12CN3CC(C)(CN(C1)C3c1cc(Br)ccc1O)C2=O (centres undefined) was read as FAS-TE inh -3, M18AAP inhibitor 0, Rtt109 HAT inh 12, ALR inh -1, UCH37 DUB inh 5 and HDAC3 inh 6.
Screening CN(C)C(CNC(=O)c1ccc(NC(=O)c2cccs2)cc1)c1ccccc1 (centres undefined) returned FAS-TE inh -3, M18AAP inhibitor 6, Rtt109 HAT inh 6, ALR inh -4, UCH37 DUB inh 6 and HDAC3 inh -5.
`CC(C)Nc1nc(NC(C)C)nc(N(C)C(N)=O)n1` gave FAS-TE inh -5, M18AAP inhibitor -3, Rtt109 HAT inh -7, ALR inh -1, UCH37 DUB inh 4 and HDAC3 inh 6.
Screening COc1ccc(-c2nc3cnccn3c2Nc2ccc3c(c2)OCO3)cc1 returned FAS-TE inh 10, M18AAP inhibitor 5, Rtt109 HAT inh 9, ALR inh 87*, UCH37 DUB inh -41 and HDAC3 inh 0.
For O=C(CC=NOCc1c(Cl)cccc1Cl)c1cnc(-c2ccccc2)s1 the results were UCH37 DUB inh 1.
For CCC(=O)Nc1sc2c(c1C(N)=O)CCC2 the results were FAS-TE inh -7, M18AAP inhibitor 6, Rtt109 HAT inh -8, ALR inh 43, UCH37 DUB inh -3 and HDAC3 inh -4.
`CCCN1C(=O)C(=NOCC(=O)Nc2ccc(C(C)C)cc2)c2ccccc21` gave UCH37 DUB inh 7.
For CN(C)c1ccc(CNC(=O)c2ccc(CNc3c(N4CCCCC4)c(=O)c3=O)cc2)cc1 the results were FAS-TE inh -7, M18AAP inhibitor 8, Rtt109 HAT inh -3, ALR inh 98*, UCH37 DUB inh 5 and HDAC3 inh 4.
For COC(=O)C1=C(C)NC(C)=C(C(=O)OC)C1c1ccc(-c2cccc([N+](=O)[O-])c2)o1 the results were FAS-TE inh 25, M18AAP inhibitor -19, Rtt109 HAT inh -5, ALR inh 7, UCH37 DUB inh 3 and HDAC3 inh 35*.
COc1cc(/C=C/c2nc3ccccc3s2)cc(OC)c1O was read as FAS-TE inh -3, M18AAP inhibitor -8, Rtt109 HAT inh -7, ALR inh 95*, UCH37 DUB inh -44 and HDAC3 inh 5.
COc1ccc(N=c2scc(-c3ccc(OC)cc3)n2CCO)cc1 was read as FAS-TE inh -2, M18AAP inhibitor -3, Rtt109 HAT inh 11, ALR inh 86*, UCH37 DUB inh 1 and HDAC3 inh -5.
`Nc1c(Cl)c(Cl)nc(C(=O)NN=Cc2ccco2)c1Cl` gave UCH37 DUB inh -18.
For Oc1cccc(Nc2nc(NCC3CCCO3)c3ccccc3n2)c1 (centres undefined) the results were FAS-TE inh -3, M18AAP inhibitor 3, Rtt109 HAT inh inconclusive, ALR inh 100*, UCH37 DUB inh -13 and HDAC3 inh 5.
For CC(=O)Nc1cccc(NC(=O)CSc2nc(=O)n(CCN3CCOCC3)c3c2CCC3)c1 the results were FAS-TE inh -5, Rtt109 HAT inh 9, ALR inh 97*, UCH37 DUB inh 4 and HDAC3 inh 3.
C=C(C)CNC(=S)NN=Cc1ccco1 was read as UCH37 DUB inh 6.
COc1ccc(CC(=O)Nc2ccccc2N2CCCC2)cc1OC was read as FAS-TE inh -1, M18AAP inhibitor 21, Rtt109 HAT inh 1, ALR inh 98*, UCH37 DUB inh -2 and HDAC3 inh -2.
For COC(=O)CNc1ccc2c(c1)OCO2 the results were FAS-TE inh -12, M18AAP inhibitor 31*, Rtt109 HAT inh -1, ALR inh 7, UCH37 DUB inh 3 and HDAC3 inh 2.
Cc1sc(N)nc1-c1c(C)n(C)c2ccccc12 was read as FAS-TE inh -4, M18AAP inhibitor 6, Rtt109 HAT inh -1, ALR inh 99*, UCH37 DUB inh 4 and HDAC3 inh 2.
For COc1ccc(OC)c(N(CC(N)=O)S(=O)(=O)c2ccc(OC)c(OC)c2)c1 the results were FAS-TE inh -5, M18AAP inhibitor 3, Rtt109 HAT inh -5, ALR inh 99*, UCH37 DUB inh 1 and HDAC3 inh 3.
For O=C(Nc1cc(-c2ccccc2)[nH]n1)c1ccccc1F the results were FAS-TE inh -2, M18AAP inhibitor 0, ALR inh 49, UCH37 DUB inh 5 and HDAC3 inh -3.
For Nc1ccc(Oc2ccc3c(c2)OCO3)cc1 the results were FAS-TE inh -3, M18AAP inhibitor -14, Rtt109 HAT inh -4, ALR inh 99*, UCH37 DUB inh 2 and HDAC3 inh 4.
